This is a sample that favours compounds with a hit; in the whole collection about 9.5% have one here.
mHtt clearance: mutant huntingtin protein clearance. HeLa Exon1htt(103Q)mCFP, aggregate imaging; zero = plate's median compound well. inhibition, % at 1.5 µM. 47,000 compounds, 0.42% hits. AID 853;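 active = inhibition of aggregate fluorescence above about 70%, also judged a hit by eye on the cell image, limit read from the data, passing the limit was not always enough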;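 also: cells exposed to compound for three days before fixation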
Jurkat viability: reduces viability or proliferation of Jurkat cells. Jurkat E6.1 viability, ATP luminescence, 48 h. inhibition, % at 4 µM. 56,000 compounds, 1.2% hits. AID 463;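 active = inhibition above the mean inhibition of all tested compounds plus 3 SD, cut at about 28% in these data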
M1 antag: antagonists of rat M1 muscarinic receptor; P08482; CHO-M1 cells, Fluo-4 calcium, ACh EC80 antagonist mode; active compounds read low; B-score at 10 µM; 64,000 compounds, 3.4% hits; AID 628;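 active = calcium fluorescence response, raw or row-and-column corrected B-score, differing from the plate sample mean either way at a set confidence level, mostly lower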
HEK293 NFkB inh: lowers PMA/ionomycin-induced NF-kB signal in HEK293 cells. HEK-293 NF-kB luciferase reporter, luminescence. 62,000 compounds, 0.21% hits. inhibition, % at 3 µM;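 active = inhibition above the mean of all tested compounds plus 3 SD, cut at about 40% in these data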;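 also: 0% = stimulated DMSO wells and 100% = 10 µM reference inhibitor 5653914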
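Reagent: PMA plus ionomycin mix as NF-kB-activating stimulus. Assay system: NF-kB luciferase reporter HEK-293 cells. Technique: luminescence from luciferase substrate reagent. Incubation: 1 h compound pre-incubation, 16 h PMA/ionomycin at 37 °C. Benchmarks: DMSO only as uninhibited control, 10 µM reference inhibitor as full inhibition. Repeats: tested once.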
D1 mod: allosteric modulators of human D1 dopamine receptor; P21728; HEK293 D1, CRE-luciferase, dopamine EC30 potentiation; actives deviate in either direction; B-score at 10 µM; 58,000 compounds, 5.9% hits; AID 641;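 active = luminescence count or its row- and column-corrected plate score outside the 99.7% band of the plate's sample wells, on either side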
Target sequence (P21728 whole entry, looked up): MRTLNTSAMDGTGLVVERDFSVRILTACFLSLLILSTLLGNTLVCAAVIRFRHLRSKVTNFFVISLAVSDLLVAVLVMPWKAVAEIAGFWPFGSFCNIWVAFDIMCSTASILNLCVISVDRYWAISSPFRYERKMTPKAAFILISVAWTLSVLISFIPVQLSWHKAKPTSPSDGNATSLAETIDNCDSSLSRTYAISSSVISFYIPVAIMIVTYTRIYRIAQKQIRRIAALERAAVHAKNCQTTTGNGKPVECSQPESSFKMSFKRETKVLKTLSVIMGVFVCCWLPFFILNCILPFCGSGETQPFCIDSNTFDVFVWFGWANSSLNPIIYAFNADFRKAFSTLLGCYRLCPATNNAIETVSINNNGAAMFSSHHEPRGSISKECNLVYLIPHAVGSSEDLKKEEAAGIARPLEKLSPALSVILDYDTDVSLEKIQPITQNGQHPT
M1 ag: M1 muscarinic receptor agonism | AID 626 | B-score at 10 µM | 64,000 compounds, 3% hits | CHO-M1 cells, Fluo-4 calcium fluorescence, agonist mode; active compounds read high;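 active = fluorescence rise, raw or as B-score row- and column-corrected plate score, outside the 99.7% band of its plate's samples, either direction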
An asterisk follows results filed as active; . = not tested or not shown.

SMILES | mHtt clearance | Jurkat viability | M1 antag | HEK293 NFkB inh | D1 mod | M1 ag
N#Cc1cc2c(nc1SCC(=O)N1CCCCC1)CCCC2 | 2.1 | 1.3 | 0.504 | 11.8 | 0.948 | -0.0787
CC(C)(C)S(=O)(=O)c1ccccc1C(=O)O | -3.4 | 3.5 | 1.51 | 5.4 | . | -0.882
C=CCn1cnc2c(c1=O)c1nc3ccccc3nc1n2-c1ccc(C)cc1 | . | . | 1.19 | . | 1.94 | 0.236
CN(C)CC1CCCCC1C1(O)c2ccccc2CSc2sccc21 (centres undefined) | 5.1 | . | . | . | . | .
CCCCc1c(C)c2ccc(OC)c(/C(C)=N\O)c2oc1=O | -28.1 | 3.5 | -1.63 | 3.1 | -0.291 | -0.0442
CC1=CC(C)(C)Nc2ccc(OC(=O)c3cccnc3)cc21 | 5.5 | 16.8 | 0.317 | 43.6* | -0.548 | -0.163
Cc1ccc(C2C3CN(C(C)C)CC=C3C(C#N)=C(N)C2(C#N)C#N)cc1 (centres undefined) | . | . | 2.24* | . | -3.14* | 54.7*
COc1cccc(-c2nc(N3CCC(C)CC3)c3ccccc3n2)c1O | . | . | 2.19* | . | . | -0.625
O=c1cc(Nc2ccc3c(c2)OCO3)[nH]c(=O)n1-c1ccc(Br)cc1 | 48.4 | . | 0.0661 | 17.9 | -7.65* | -0.858
CCN1CCN(Cc2ccc3c(c2)Cc2ccccc2-3)CC1 | . | -9.0 | -3.55* | 10.0 | -0.576 | 2.25
CCOC(=O)N1CCC2(CC1)C(C#N)=C(N)Oc1n[nH]c(CSc3ccc(C)cc3)c12 | 60.4 | 4.9 | -1.4 | 17.4 | -4.59* | -0.143
CC1=CC(C)(C)Nc2ccc(OC(=O)CN3C(=O)CCC3=O)cc21 | . | -2.8 | -0.237 | 40.3* | -0.186 | 0.152
O=C(Nc1nc2c(s1)CN(Cc1ccccc1)CC2)c1cccc(S(=O)(=O)N2CCc3ccccc32)c1 | 5.8 | . | . | . | . | .
CCOc1ccccc1COC(=O)c1cccc(-n2cnnn2)c1 | -28.6 | 11.1 | -0.282 | 13.4 | 10.3* | 0.274
O=C(c1ccco1)N1CCN(C(=O)c2cc(-c3ccccc3)nc3ccccc23)CC1 | -31.6 | . | . | . | . | .
Cn1cc(Cl)nc1C(O)c1ccccc1 (centres undefined) | . | . | 1.21 | . | . | 0.439
O=c1c2c3c(sc2nc2n1CCCC2)CCC3 | . | . | 0.518 | . | 2.1 | 0.154
O=C(Nc1cccnc1)c1ccccc1F | -61.7 | -8.5 | -0.0638 | 10.0 | -0.132 | -0.926
CCOC(=O)N1CCN(C(=O)CCSc2ccccc2)CC1 | . | . | 0.13 | -6.1 | -0.345 | -0.514
OCCSc1nc2ccccc2n1CCOc1ccccc1 | 1.1 | . | . | . | . | .
Cc1cc(C(=O)N2CCN(c3cccc(Cl)c3)CC2)c(C)o1 | 21.3 | 74.8* | -2.45 | 11.2 | 0.0351 | -0.74
Fc1cccc(Cl)c1Cn1nnc(-c2ccc3c(c2)OCO3)n1 | . | -2.1 | 0.503 | -27.4 | 0.0576 | 0.07
COc1cccc(C(C(=O)NCc2ccco2)N(Cc2ccco2)C(=O)Cn2nnc3ccccc32)c1 (centres undefined) | 80.0* | . | . | . | . | .
Cc1ccc2cc3cc(C(=O)N(C)C4CCCCC4)oc3nc2c1 | . | 4.7 | -0.141 | -24.7 | -3.52* | 3.14
CCCCN(C)Cc1c(C)[nH]c2ccc(OCC)cc2c1=O | . | -8.6 | -0.157 | 5.9 | 0.93 | 0.318
SMILES | mHtt clearance | Jurkat viability | M1 antag | HEK293 NFkB inh | D1 mod | M1 ag
CC1=C(C(=O)OCC2CCCO2)C(c2ccc(C)o2)C2=C(CC(c3ccc(F)cc3)CC2=O)N1 (centres undefined) | . | 8.1 | -0.502 | -10.8 | -3.12* | -0.217
O=C(Nc1ccc(Cl)c(Cl)c1)OCc1cncs1 | 4.9 | . | . | . | . | .
CN(C)c1ccc(C(=O)Nc2nc3c(s2)CCCC3)cc1 | -26.8 | 0.7 | 0.0864 | -52.1 | -6.05* | 0.204
CCCCNC(=O)Nc1cc(C(=O)OC)ccc1Cl | 28.9 | . | . | . | . | .
N#CC1=C2SCC(O)(c3ccccc3)N2C(=O)CC1c1cccs1 (centres undefined) | . | 78.7* | 1.39 | 47.5* | 0.713 | -0.606
CCOC(=O)C(C(=O)Nc1nccs1)C1CCCCC1 (centres undefined) | . | -2.3 | -0.673 | 0.8 | -0.216 | 0.472
Cc1ccc2nc(-c3ccccc3)cn2c1 | . | 30.3 | 1.97 | 70.8* | . | 1.66
CC(C)(C)C(=O)Nc1ccc(-c2cn3ccsc3n2)cc1 | . | 6.9 | -0.0384 | 11.8 | -5.38* | -0.128
CCN(CC)c1ccc2cc(-c3nnc(-c4ccncc4)o3)c(=O)oc2c1 | 20.9 | . | -14.8* | . | . | 401*
COc1cc(/C=N/NC(=O)CCc2c(C)n[nH]c2C)cc(OC)c1OC | 35.0 | . | . | . | . | .
CN(C)S(=O)(=O)c1ccc(C(=O)Nc2nc(-c3cccs3)cs2)cc1 | . | 36.2* | 0.05 | 1.4 | -2.63 | -0.201
CCC(=O)c1ccc(OCC(O)CN2CCN(C(c3ccccc3)c3ccccc3)CC2)cc1 (centres undefined) | 24.7 | . | . | . | . | .
Cc1ccc(Cl)cc1NC1=NC(=S)N(C(C)C)C12CCCCC2 | -5.6 | . | . | . | . | .
COc1ccc(NC(=O)c2cccc(N3C(=O)NC4CC3(C)Oc3ccccc34)c2)cc1 (centres undefined) | -20.7 | . | . | . | . | .
C=CCN1C(=O)CC(C(=O)NC)SC1=Nc1ccc(C(=O)OCC)cc1 (centres undefined) | 31.2 | . | 0.249 | . | -0.0665 | -0.964
Cc1cc(C(=O)CSc2nnnn2-c2ccc(O)cc2)c(C)n1Cc1ccc2c(c1)OCO2 | . | 0.6 | . | 13.6 | . | .
c1ccc(CN2CCN(CCCNc3ccc4nnc(-c5ccccc5)n4n3)CC2)cc1 | . | 5.5 | -1.04 | 0.2 | -5.6* | -1.19
CS(=O)(=O)N1CCc2cc(-c3csc(NC(=O)Cc4cccs4)n3)ccc21 | . | 69.7* | 0.238 | 15.5 | -0.661 | -0.0114
CCOC(=O)N1CCN(C2OC(=O)c3ccccc32)CC1 (centres undefined) | 22.5 | . | -2.04* | . | . | 32.5*
CC1=C(C(=O)OCC(C)C)C(c2ccc(F)cc2)NC(=O)N1 (centres undefined) | . | 7.5 | 0.797 | 12.3 | -1.59 | 0.905
Cc1sc2nc(C(C)C)nc(SCC(=O)NCc3ccco3)c2c1C | . | 7.7 | -0.844 | 1.0 | 0.957 | 0.0282
COc1cc(CC(NC(C)=O)C(=O)NC2CCN(c3nc(C)cc(C)c3C#N)CC2)cc(OC)c1 (centres undefined) | . | -1.5 | 0.276 | 56.2* | 1.05 | 0.195
Cn1c(=O)[nH]c(=O)c2c1nc(N1CCN(c3ccccc3)CC1)n2CCSc1ncccn1 | . | 6.2 | -1.13 | 8.3 | -4.19* | 4.03
CCOC(=O)N1CCN(c2c(F)cc3[nH]c(=S)[nH]c3c2Br)CC1 | 47.9 | 85.4* | -0.0616 | 8.5 | 0.956 | 0.126
O=C1C2C3CCCC3=C3CCCC3C2C(=O)N1c1cccc(Cl)c1 (centres undefined) | -5.0 | -2.5 | 0.182 | 8.2 | -0.28 | -0.534
SMILES | mHtt clearance | Jurkat viability | M1 antag | HEK293 NFkB inh | D1 mod | M1 ag
Nc1nonc1-c1nc2ccccc2n1Cc1ccccc1 | -19.3 | 88.7* | 0.777 | 13.4 | 1.57 | 0.102
COC(=O)C1(Cc2ccccc2)NC(c2ccccc2C)C2C(=O)N(c3ccc4c(c3)OCO4)C(=O)C21 (centres undefined) | 9.8 | . | . | . | . | .
NC(=O)CN1CCOCCOCCN(CC(N)=O)CCOCCOCC1 | -13.2 | . | . | . | . | .
NC(=O)C1CCN(C(=O)CN(c2cccc(C(F)(F)F)c2)S(=O)(=O)c2ccccc2)CC1 | 8.0 | 0.3 | 0.074 | 14.0 | -2.26* | 0.081
Cc1cc(NC(=O)CSc2nc(C3CC3)nc3sc4c(c23)CCC(C)C4)no1 (centres undefined) | 71.5* | -7.8 | -0.0134 | -11.3 | -0.724 | -0.302
Cc1ccc(C2C3=C(CC(C)(C)CC3=O)Nc3n[nH]c(C)c32)cc1 (centres undefined) | . | -6.0 | 0.518 | 26.7 | 1.48 | 0.145

Assay outcomes as filed in PubChem.
